Like-named read-outs stand apart in the source and are kept apart here. One block for each compound: values may come before it.
Experiments:
U2OS cells = experiment: Growth inhibition assay; assay type: cell-based; settings: Homo sapiens, 72 h, read-out: Growth inhibition GI50, U2OS
Procedure, shortened: (§1)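 Cells cultured as previously described, seeded at […], then given test compound in DMSO over a concentration range, or DMSO alone (1-2% final), after 24 h. Incubation 72 h.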

Cdk1/Cyclin B = Cdk1/Cyclin B (Homo sapiens, UniProt P06493); experiment: Kinase specificity assay; assay type: biochemical
Chain of Cdk1/Cyclin B (P14635 whole entry): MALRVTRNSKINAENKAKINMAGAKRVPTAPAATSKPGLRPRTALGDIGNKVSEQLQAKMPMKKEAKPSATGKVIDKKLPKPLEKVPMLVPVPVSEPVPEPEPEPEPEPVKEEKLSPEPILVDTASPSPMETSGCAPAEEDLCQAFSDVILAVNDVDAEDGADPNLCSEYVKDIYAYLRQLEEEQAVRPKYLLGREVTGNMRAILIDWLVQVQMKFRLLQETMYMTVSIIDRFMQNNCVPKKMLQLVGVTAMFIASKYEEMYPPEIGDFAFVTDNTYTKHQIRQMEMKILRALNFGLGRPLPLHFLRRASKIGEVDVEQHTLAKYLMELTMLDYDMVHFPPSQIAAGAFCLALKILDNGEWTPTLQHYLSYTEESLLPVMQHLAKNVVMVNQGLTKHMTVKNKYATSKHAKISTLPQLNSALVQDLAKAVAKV
Chain of Cdk1/Cyclin B (P06493 whole entry): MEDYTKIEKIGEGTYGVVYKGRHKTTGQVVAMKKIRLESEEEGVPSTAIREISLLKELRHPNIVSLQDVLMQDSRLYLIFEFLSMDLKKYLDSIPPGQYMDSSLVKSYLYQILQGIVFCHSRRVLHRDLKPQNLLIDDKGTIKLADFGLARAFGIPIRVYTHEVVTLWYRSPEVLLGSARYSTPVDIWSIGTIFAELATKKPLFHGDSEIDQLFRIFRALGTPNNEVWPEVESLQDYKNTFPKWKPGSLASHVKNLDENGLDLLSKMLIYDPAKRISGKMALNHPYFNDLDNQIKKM

Nek6 = Nek6 (Homo sapiens, UniProt Q9HC98); experiment: Kinase specificity assay; assay type: biochemical
Chain of Nek6 (Q9HC98 whole entry, species assumed): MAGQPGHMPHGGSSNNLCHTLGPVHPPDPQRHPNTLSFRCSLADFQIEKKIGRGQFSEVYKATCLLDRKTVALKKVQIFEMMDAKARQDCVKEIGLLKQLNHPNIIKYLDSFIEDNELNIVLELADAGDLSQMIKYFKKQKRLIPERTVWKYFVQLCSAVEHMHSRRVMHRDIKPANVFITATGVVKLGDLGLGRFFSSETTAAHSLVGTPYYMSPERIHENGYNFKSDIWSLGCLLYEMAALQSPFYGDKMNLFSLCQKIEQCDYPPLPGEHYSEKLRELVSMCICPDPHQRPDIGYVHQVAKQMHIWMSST

Aurora A = biological target: T1, Aurora A (Homo sapiens, UniProt O14965); experiment: Kinase specificity assay; assay type: biochemical
T1 sequence (O14965 1-403): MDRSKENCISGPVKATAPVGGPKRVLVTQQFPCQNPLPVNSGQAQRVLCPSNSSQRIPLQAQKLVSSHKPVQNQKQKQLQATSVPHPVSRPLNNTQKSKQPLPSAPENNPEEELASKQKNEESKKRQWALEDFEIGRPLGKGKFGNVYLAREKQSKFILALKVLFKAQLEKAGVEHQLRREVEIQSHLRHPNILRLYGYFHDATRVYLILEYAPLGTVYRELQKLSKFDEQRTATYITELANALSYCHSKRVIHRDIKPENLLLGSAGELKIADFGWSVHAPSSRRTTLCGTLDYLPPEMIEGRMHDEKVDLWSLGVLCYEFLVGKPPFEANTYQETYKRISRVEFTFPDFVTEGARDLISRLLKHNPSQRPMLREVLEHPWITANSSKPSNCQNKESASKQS

Nek7 = Nek7 (Homo sapiens, UniProt Q8TDX7); experiment: Kinase specificity assay; assay type: biochemical
Chain of Nek7 (Q8TDX7 whole entry, species assumed): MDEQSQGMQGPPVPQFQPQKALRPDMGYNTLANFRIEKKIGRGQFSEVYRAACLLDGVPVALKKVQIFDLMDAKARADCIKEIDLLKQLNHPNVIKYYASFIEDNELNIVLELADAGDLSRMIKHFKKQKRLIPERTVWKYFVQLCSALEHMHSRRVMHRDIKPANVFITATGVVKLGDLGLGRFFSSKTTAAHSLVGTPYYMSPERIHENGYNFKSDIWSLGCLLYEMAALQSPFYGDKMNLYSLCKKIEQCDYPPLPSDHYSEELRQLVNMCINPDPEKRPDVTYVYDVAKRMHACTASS

HeLa cells = experiment: Growth inhibition assay; assay type: cell-based; settings: Homo sapiens, 72 h, read-out: Growth inhibition GI50, HeLa
Procedure, shortened: as §1

Nek2 [1] = biological target: T2, Nek2 (Homo sapiens, UniProt P51955); experiment: Filter assay of Nek2 kinase activity; assay type: biochemical
T2 sequence (P51955 1-445): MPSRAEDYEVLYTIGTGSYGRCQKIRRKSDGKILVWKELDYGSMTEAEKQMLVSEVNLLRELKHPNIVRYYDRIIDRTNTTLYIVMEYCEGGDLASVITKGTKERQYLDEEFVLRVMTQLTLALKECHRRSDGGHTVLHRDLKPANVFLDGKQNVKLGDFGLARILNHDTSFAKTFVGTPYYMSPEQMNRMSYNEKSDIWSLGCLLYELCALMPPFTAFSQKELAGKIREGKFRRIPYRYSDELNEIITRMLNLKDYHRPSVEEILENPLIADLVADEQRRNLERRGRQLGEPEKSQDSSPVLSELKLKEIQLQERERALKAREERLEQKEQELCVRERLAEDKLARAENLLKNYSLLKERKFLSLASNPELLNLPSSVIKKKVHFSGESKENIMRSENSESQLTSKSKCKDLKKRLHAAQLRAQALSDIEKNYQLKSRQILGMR

Nek2 [2] = biological target: T2, Nek2; experiment: FlashPlate radiometric proximity assay of Nek2 kinase activity; assay type: biochemical
U2OS:GFP-Nek2A cells = experiment: Manual immunofluorescence assay of Nek2A-induced centrosome splitting; assay type: cell-based, human; settings: doxycycline-induced cells; 0.5, 5 and 50 μM; 24 hours; γ-tubulin stain
Procedure, shortened: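 Tetracycline-inducible stable U2OS:GFP-Nek2A cells were induced with doxycycline together with test compound (0.5, 5, 50 μM) or DMSO (2%) for 24 h. Cells were fixed and stained for γ-tubulin and DNA for indirect immunofluorescence. The percentage of interphase cells with centrosomes more than 2 μm apart was scored. Three repeat experiments, standard deviations; Student's t-test versus DMSO.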

Structure (SMILES): COC[C@H]1OC(=O)c2coc3c2[C@@]1(C)C1=C(C3=O)[C@@H]2CCC(=O)[C@@]2(C)C[C@H]1OC(C)=O [Wortmannin]
GI50 (U2OS cells): 23.7 µM
IC50 (Cdk1/Cyclin B): > 400 µM
IC50 (Nek6): > 400 µM
IC50 (Aurora A): > 400 µM
IC50 (Nek7): > 400 µM
GI50 (HeLa cells): 15 µM

Nek2 inhibition, filter assay (result in words) (Nek2 [1]): inactive
Nek2 inhibition, FlashPlate (result in words) (Nek2 [2]): inactive
Structure (SMILES): O=c1cc(N2CCOCC2)oc2c(-c3ccccc3)cccc12 [LY294002]

Structure (SMILES): CN[C@@H]1C[C@H]2O[C@@](C)([C@@H]1OC)n1c3ccccc3c3c4c(c5c6ccccc6n2c5c31)C(=O)NC4 [Staurosporine, staurosporine]
Hill slope of Nek2 inhibition (Nek2 [2]; data not shown): ~1.0
inhibition at 25 µM (Nek2 [2]; read-out: Inhibition of Nek2 activity at 25 μM, entire screen): 59 ± 18%
inhibition at 25 µM (Nek2 [2]; read-out: Inhibition of Nek2 activity at 25 μM, typical batch): 61.2 ± 2.4%

Structure (SMILES): Oc1ccc(Nc2nc(OCC3CCCCC3)c3[nH]cnc3n2)cc1 [NU6120, 6-cyclohexylmethoxy-2-(4′-hydroxyanilino)purine]
Effect on Nek2A-induced centrosome splitting (manual scoring, split >2 μm) (U2OS:GFP-Nek2A cells): had no effect on splitting

— article PMC3947748 (Journal of biomolecular screening, 2010)
